b-catenin transl – modulators of beta-catenin nuclear translocation, primary screen, imaging, HeLa cells, immunofluorescence, high-content; nuclear translocation activity, % at 5 µM; 0.3% of 190,000 active; AID 1665, 2009;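 active = nuclear translocation activity above 50% at 5 µM, with a well cell count of 50 or more; inconclusive = wells under 50 cells across six images, flagged as toxic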;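 note: per-cell ratio of nuclear to cytoplasmic median beta-catenin stain intensity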
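Test system: human HeLa cells, native beta-catenin. Compound dosing: 5 µM primary single dose, 0.1% DMSO, 0.02–20 µM confirmation series. Incubation: compound exposure 24 h at 37°C. Detection: beta-catenin immunostaining with DAPI counterstain, 20x imaging, 6 fields/well. Read-out basis: Nuclear/cytoplasmic beta-catenin signal ratio, % activation.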
Autophagy mod – autophagy modulators in MEF cells, primary screen, imaging, high-content, MEF GFP-LC3. AID 463193, 2010. MEF GFP-LC3 puncta imaging; test concentration mostly 10 µM. 0.98% of 190,000 active. calls only at 10 µM (by protocol);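 active = percentage of spot-positive cells more than 3 SD above its plate mean, without a fluorescence outlier flag or 80% toxicity; inconclusive = no clear call, values can overlap the other calls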
MT stabilize HCS – microtubule stabilizers in HeLa cells, primary screen, imaging, high-content imaging; HeLa tubulin immunostaining HCS, 24 h; share of cells brighter than vehicle mean+2SD; 0.83% of 200,000 active; % tubulin-high responders, % at 10 µM;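 active = plate Z-score above 3 for both tubulin-high and condensed-nucleus cell shares, with cell loss under 80%, at 10 µM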;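 note: anti alpha tubulin signal scored within the nucleus-defined area of each cell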
Ins promoter up – insulin promoter activators in MIN6 cells, imaging, high-content screening, mouse beta cells | MIN6 insulin promoter-GFP reporter; stronger effect = higher value | z-score at 5 µM | 0.3% of 190,000 active;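 active = z-score above 3 at 5 µM with at least 500 cells counted in the well; inconclusive = wells under 500 cells, flagged as cytotoxic or low count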
HSV replic up – enhancers of HSV replication in host cells, fold increase, host cell viability; maximum fold increase; AID 1956, 2009; HSV replication augmentation in cells; 0.005% of 220,000 active; in the data active = maximum fold increase above about 1.5; inconclusive = no clear call, values can overlap the other calls; tested in PC3 cells
Furin inh – human furin inhibitors, primary screen, biochemical, fluorescence intensity. P09958. purified furin, fluorogenic substrate cleavage. inhibition, % at 20 µM or 30 µM. 0.061% of 220,000 active; in the data active = inhibition above about 25%
Target sequence (P09958 108-714 limits assumed): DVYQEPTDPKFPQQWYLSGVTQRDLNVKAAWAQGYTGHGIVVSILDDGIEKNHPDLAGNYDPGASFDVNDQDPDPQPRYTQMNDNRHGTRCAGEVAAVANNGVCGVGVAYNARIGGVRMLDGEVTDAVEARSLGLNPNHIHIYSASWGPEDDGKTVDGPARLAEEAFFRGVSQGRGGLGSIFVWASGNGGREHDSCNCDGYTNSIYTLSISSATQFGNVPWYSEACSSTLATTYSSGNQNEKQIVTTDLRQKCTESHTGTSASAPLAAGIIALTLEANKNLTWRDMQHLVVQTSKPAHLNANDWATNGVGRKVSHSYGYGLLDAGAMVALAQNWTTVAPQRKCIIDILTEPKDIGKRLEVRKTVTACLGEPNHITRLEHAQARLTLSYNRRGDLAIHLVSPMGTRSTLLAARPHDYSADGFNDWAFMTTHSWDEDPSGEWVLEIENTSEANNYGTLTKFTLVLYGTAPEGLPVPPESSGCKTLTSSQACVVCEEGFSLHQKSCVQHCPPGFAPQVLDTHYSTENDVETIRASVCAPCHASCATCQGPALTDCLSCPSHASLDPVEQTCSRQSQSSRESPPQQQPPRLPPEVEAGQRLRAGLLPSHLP
Large screens that a line does not name were inactive. In the library only some 1.9% were active in any assay of this set; here they are far more common.

Cc1ccc(NC(=S)N(CCCN2CCN(C)CC2)Cc2cccs2)cc1C	Autophagy mod active
CCOc1ccc2c(c1)C(C)=CC(C)(C)N2S(=O)(=O)c1ccc(C)cc1	none
Cc1ccc([N+](=O)[O-])c(NC2OC(CO)C(O)C2O)c1 (centres undefined)	none
O=C(CCc1nc(-c2ccccc2F)no1)Nc1ccc(Oc2ccccc2)cc1	MT stabilize HCS 24
Cc1cc(Cl)n2c(nc3ccccc32)c1C#N	b-catenin transl 106, Ins promoter up inconclusive
Cc1csc(N2CCCC2c2nc3cc(C(F)(F)F)ccc3n2CCOCCO)n1 (centres undefined)	none (no result: b-catenin transl, Autophagy mod, MT stabilize HCS, Ins promoter up, Furin inh)
Cc1ccc(S(=O)(=O)Cc2ccc(C(=O)N3CCN(c4cc(C)ccc4C)CC3)o2)cc1	MT stabilize HCS 29
COc1cc(C2Nc3ccc4ncccc4c3C3=C2C(=O)CCC3)cc(OC)c1O (centres undefined)	MT stabilize HCS 48
CCCCNC(=S)Nc1ccc(C(F)(F)F)cc1	none
O=C(OCc1nnc(-c2ccc(Br)cc2)o1)c1cncc(Br)c1	none
CC1(c2nnc(-c3ccccc3)o2)CC(c2ccncc2)=NO1 (centres undefined)	none (no result: Autophagy mod, MT stabilize HCS)
CCN(CCn1cccn1)C(=O)CC1C(=O)NCCN1Cc1cc(OC)cc(OC)c1 (centres undefined)	none
COc1cccc2c(=O)n(CC(=O)Nc3cccc(F)c3)ccc12	Ins promoter up 3.4 (no result: b-catenin transl)
COc1ccc(OC)c(-c2c(C#N)c(N)nc3c2c(=O)nc2sccn23)c1	Autophagy mod active
Cc1cc(C)c2oc(-c3ccc(Cl)c(NC(=O)c4ccc(C#N)cc4F)c3)nc2c1	Autophagy mod active (no result: HSV replic up)
CCOc1ccc(NC(=O)CN(c2ccc([N+](=O)[O-])cc2)S(=O)(=O)c2ccccc2)cc1	MT stabilize HCS 14
COc1ccccc1-n1cnc2cc(NC(=O)c3ccco3)ccc21	b-catenin transl 62, MT stabilize HCS 52 (no result: Ins promoter up)
COc1ccc(Cn2c3ccc(OC)cc3c3nc4ccccc4nc32)cc1	Autophagy mod active
CCN(CC(=O)Nc1ccccc1OC)CC(=O)Nc1ccccc1-c1ccccc1	MT stabilize HCS 20
COc1ccc(C2C(C#N)=C(N)N(c3cccnc3)C3=C2C(=O)CC(C)(C)C3)cc1OC (centres undefined)	none
Cc1ccnc(SCc2nc3ccccc3s2)n1	none
Cc1cccc(N2CCN(C(=O)c3ccc(CS(=O)(=O)c4ccccc4C)o3)CC2C)c1 (centres undefined)	b-catenin transl 109, MT stabilize HCS 19
COc1ccc(OC)c(C(=O)c2ccc(C(=O)c3cc(OC)ccc3OC)cc2)c1	none
C=CCOc1c(Cl)cc(C2NC(=O)NC(C)=C2C(=O)OC)cc1Cl (centres undefined)	MT stabilize HCS 23
COc1ccc(C(=O)c2ccc(N(C)C)cc2)c(OC)c1	b-catenin transl 96
COc1cccc(-c2nnc3sc(-c4ccc(C)cc4)nn23)c1	b-catenin transl 68, MT stabilize HCS 33 (no result: HSV replic up)
C=CCn1c(Oc2cccc(C)c2)nc2c1c(=O)n(C)c(=O)n2C	none (no result: Ins promoter up)
CC(C)C(=O)N(Cc1ccc(F)cc1)Cc1nc2ccccc2c(=O)[nH]1	none (no result: Ins promoter up)
O=C(C1Cc2ccccc2CN1S(=O)(=O)c1cccs1)N1CCCCC1 (centres undefined)	Furin inh 28 (no result: b-catenin transl)
ClC(Cl)(c1nnnn1-c1ccccc1)c1nnnn1-c1ccccc1	none
Cc1cc(F)ccc1S(=O)(=O)Nc1ccccc1C(=O)NCc1cccnc1	none (no result: Ins promoter up)
O=C(c1ccccc1)c1cc([N+](=O)[O-])ccc1N1CCCC1	none
Cc1cc(C)cc(N(CCC(=O)Nc2nnc(C3CC3)s2)S(=O)(=O)c2ccc(Cl)cc2)c1	MT stabilize HCS 19 (no result: Ins promoter up)
CCC(=C(c1ccc(OC)cc1)c1ccc(OC)cc1)c1cn(CC(O)CN2CCN(C)CC2)c2ccccc12 (centres undefined)	Autophagy mod active (no result: HSV replic up)
Cc1ccc(S(=O)(=O)NCCNC(=O)N2CCOCC2)cc1	none
COCCNC(=O)Cc1ccc(F)cc1	Ins promoter up 3
CCOC(=O)c1c(-c2ccc(C)cc2)csc1NC(=O)CCN1CC(C)OC(C)C1 (centres undefined)	none (no result: b-catenin transl, HSV replic up)
O=C(OCCN1C(=O)c2cccc3c(N4CCOCC4)ccc(c23)C1=O)c1ccc(Cl)cc1	HSV replic up inconclusive
COc1cccc(C2=NOC(C(=O)NCc3cccs3)C2)c1 (centres undefined)	b-catenin transl 98, MT stabilize HCS 22
CCN(CC)CCn1c(=S)[nH]c2ccc(Cl)cc2c1=O	Ins promoter up 4 (no result: HSV replic up)
CCOC(=O)N1CCN(c2cc3[nH]c(=S)[nH]c3cc2F)CC1	none
S=C(NCCN1CCOCC1)NC1CCCC1	none
N#CCC(=O)Nc1ccc(C(=O)OCC(=O)N(Cc2ccccc2)C2CCS(=O)(=O)C2)cc1 (centres undefined)	none
Cc1ccc(Nc2nc(Cl)c(C=O)s2)cc1Cl	none (no result: Ins promoter up)
CC1=C(CO)C(=O)OC([C@@H](C)C2CC[C@H]3C4C[C@H]5O[C@]56[C@@H](O)C=CC(=O)[C@]6(C)C4CC[C@]23C)C1 (some centres undefined)	none (no result: Autophagy mod, MT stabilize HCS)
COc1ccc(N2C(N)=C(C#N)C(c3cccnc3)C3=C2CC(C)(C)CC3=O)cc1 (centres undefined)	MT stabilize HCS 50 (no result: Ins promoter up)
O=C1CN(c2nc(-c3ccccc3)c3cc(Cl)ccc3n2)c2ccccc2N1	Autophagy mod active
CC1CCN(Cc2ccc(NC(=O)C3CCN(c4nnc(-n5cccc5)s4)CC3)cc2)CC1	Autophagy mod active
CC(C)(C)c1ccc(/C=N/OCC(=O)NCc2ccc(F)cc2)cc1	MT stabilize HCS 12 (no result: b-catenin transl)
COc1ccc(CNC(=O)Cn2ncn3cccc3c2=O)cc1	none
COc1ccccc1NC(=O)C(=O)/C=C(\O)c1ccccc1	none (no result: Autophagy mod, MT stabilize HCS, Ins promoter up)
Cn1c(=O)c(NCCO)c2c3c(cccc31)C(=O)c1ccccc1-2	none (no result: b-catenin transl, Ins promoter up, HSV replic up)
C=CCn1c(SCC(=O)c2cc(C)n(CCOC)c2C)nc2sc(C)c(C)c2c1=O	none
CCNS(=O)(=O)c1ccc(NC(=O)Cn2cc([N+](=O)[O-])cn2)cc1	none
O=C(C(=O)N1CCCc2ccccc21)c1cn(CC(=O)N2CCOCC2)c2ccccc12	none (no result: HSV replic up)
COc1ccc(Nc2nc(C)nc3sc4c(c23)CCC4)cc1O	MT stabilize HCS 21
CCNC(=S)NS(=O)(=O)c1ccc(F)cc1	none
CC(C)CC(=O)Nc1nc2ccc(S(=O)(=O)N3CCOCC3)cc2s1	MT stabilize HCS 49
CN(C)c1nc2n(c(=S)n1)CCS2	none
O=C(NCCN1CCOCC1)c1ccc2c(c1)N(Cc1ccccc1F)C(=O)c1ccccc1S2	Autophagy mod active

High-throughput results: PubChem BioAssay, several laboratories
